Reference: ChEMBL document CHEMBL3576783, “Synthesis and evaluation of 1,2,4-triazolo[1,5-a]pyrimidines as antibacterial agents against Enterococcus faecium” (J Med Chem, 2015)
≈ marks a conversion by molar mass, not a printed value. Calls of active or inactive are those of the source. The calls are words filed in the database; no cut-off is given here.

Key:
Enterococcus faecium [1] = assay: Inhibition of peptidoglycan synthesis in Enterococcus faecium NCTC 7171 assessed as decrease in D-[2,3-3H]-alanine incorporation at 8 ug/ml after 120 mins by liquid scintillation counting analysis; assay type: functional, organism-based
How it was run: (§1)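 E. faecium NCTC 7171 grown in brain-heart infusion at 37 °C to early-log phase. Tritiated precursor (1 uCi/mL) added and incubated 5 min; compound then added at 8 μg/mL with DMSO negative control, followed by 2 h growth. Samples taken every 20 min, precipitated in 20% ice-cold TCA, filtered, washed with TCA and ethanol, and scintillation-counted in duplicate. Value reported at 120 min.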

Escherichia coli = assay: Effect on beta-galactosidase reporter gene translation in Escherichia coli S30 extract by transcription/translation assay; assay type: functional
Enterococcus faecium [2] = assay: Inhibition of DNA replication in Enterococcus faecium NCTC 7171 assessed as decrease in [methyl-3H]-thymidine incorporation into DNA at 8 ug/ml after 120 mins by liquid scintillation counting analysis; assay type: functional, organism-based; how it was run: as §1
Enterococcus faecium [3] = assay: Inhibition of translation in Enterococcus faecium NCTC 7171 assessed as decrease in L-[4,5-3H]-leucine incorporation into protein at 8 ug/ml after 120 mins by liquid scintillation counting analysis; assay type: functional, organism-based; how it was run: as §1
Enterococcus faecium [4] = assay: Antibacterial activity against vancomycin and teicoplanin-resistant Enterococcus faecium ATCC 700221 isolated from human faeces assessed as bacterial growth inhibition after 16-20 hrs by broth microdilution method; assay type: functional; details: ATCC 700221, Feces
How it was run: (§2)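 Broth microdilution in cation-adjusted Mueller Hinton II broth, run to CLSI method, triplicate. Cells grown to OD600 ~0.60-0.80, diluted 100-fold; final inoculum 5×10^5 CFU/mL. Compounds from 5 mg/mL DMSO stocks diluted in medium, final 2% (v/v) DMSO plus 0.25% (v/v) glacial acetic acid. Incubated 35 °C for 16-20 h, then MIC read.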

Enterococcus faecium [5] = assay: Inhibition of transcription in Enterococcus faecium NCTC 7171 assessed as decrease in [5,6-3H]-uridine incorporation into RNA at 8 ug/ml after 120 mins by liquid scintillation counting analysis; assay type: functional, organism-based; how it was run: as §1
[6] = Induction of hemolysis in RBC (unknown origin) at 64 ug/ml; details: erythrocytes
Enterococcus faecium [7] = assay: Antibacterial activity against copper, erythromycin, teracycline-resistant and vancomycin and teicoplanin-sensitive Enterococcus faecium ATCC BAA2127 assessed as bacterial growth inhibition after 16-20 hrs by broth microdilution method; assay type: functional
How it was run: as §2, with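 “CLSI broth” for “Broth”, “broth,” for “broth, run to CLSI method,”, “Cultures” for “Cells”, “about 0.60-0.80,” for “~0.60-0.80,”, “stock” for “stocks”, “°C,” for “°C for”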

Plasma = assay: Plasma protein binding in human at 10 uM by rapid equilibrium dialysis method; assay type: ADME, cell-free
How it was run: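 Human plasma centrifuged to clear particulates, spiked with compound to final 10 μM in 0.1% DMSO. Dialysed against 0.1 M sodium phosphate buffer, pH 7.4, at 37 °C overnight with shaking in a rapid equilibrium dialysis device. Buffer and plasma sides extracted with acetonitrile containing internal standard and analysed by UPLC-MRM. Binding calculated as (Cp−Cf)/Cp×100.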

Liver = assay: Half life in human liver S9 at 10 uM after 60 mins by UPLC analysis; assay type: ADME, subcellular, Liver S9 fraction; details: s9, 1 h
How it was run: (§3)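 Pooled human liver S9 (1 mg/mL) with 1 mM NADPH and 10 μM compound in sodium phosphate buffer (0.20 M phosphate, 0.15 M NaCl, pH 7.4), 37 °C for 60 min. Six time points quenched in acetonitrile with internal standard, analysed by UPLC-MRM. Half-life taken from first-order rate constant; CLint scaled with 45 mg protein/g liver and 20 g liver/kg. Run in duplicate.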

Enterococcus faecium [8] = assay: Antibacterial activity against Enterococcus faecium C38 assessed as bacterial growth inhibition after 16-20 hrs by broth microdilution method; assay type: functional
How it was run: as §2, with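 “CLSI broth” for “Broth”, “broth,” for “broth, run to CLSI method,”, “Cultures” for “Cells”, “about 0.60-0.80,” for “~0.60-0.80,”, “stock” for “stocks”, “°C,” for “°C for”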

Enterococcus faecium [9] = assay: microbe, parasite or virus in culture; details: NCTC 7171
Enterococcus faecium [10] = assay: Antibacterial activity against vancomycin-susceptible Enterococcus faecium 119-39A assessed as bacterial growth inhibition after 16-20 hrs by broth microdilution method; assay type: functional
How it was run: as §2, with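 “CLSI broth” for “Broth”, “broth,” for “broth, run to CLSI method,”, “Cultures” for “Cells”, “about 0.60-0.80,” for “~0.60-0.80,”, “stock” for “stocks”, “°C,” for “°C for”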

[11] = Apparent intrinsic clearance in human liver S9 at 10 uM after 60 mins by UPLC analysis; assay type: ADME, subcellular, Liver S9 fraction; details: read-out: CLH(app); how it was run: as §3
Enterococcus faecium [12] = assay: Antibacterial activity against Enterococcus faecium C68 assessed as bacterial growth inhibition after 16-20 hrs by broth microdilution method; assay type: functional
How it was run: as §2, with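 “CLSI broth” for “Broth”, “broth,” for “broth, run to CLSI method,”, “Cultures” for “Cells”, “about 0.60-0.80,” for “~0.60-0.80,”, “stock” for “stocks”, “°C,” for “°C for”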

Acinetobacter baumannii = assay: Antibacterial activity against Acinetobacter baumannii ATCC 17961 assessed as bacterial growth inhibition after 16-20 hrs by broth microdilution method; assay type: functional, organism-based
How it was run: (§4)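 CLSI broth microdilution in cation-adjusted Mueller Hinton II broth, run in triplicate. Cultures grown to OD600 about 0.60-0.80, diluted 100-fold, final inoculum 5×10^5 CFU/mL. Compounds diluted from 5 mg/mL DMSO stocks; final 2% (v/v) DMSO plus 0.25% (v/v) glacial acetic acid. Plates incubated at 35 °C for 16-20 h before reading the MIC.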

Klebsiella pneumoniae = assay: Antibacterial activity against Klebsiella pneumoniae ATCC 700603 assessed as bacterial growth inhibition after 16-20 hrs by broth microdilution method; assay type: functional, organism-based; how it was run: as §4
Enterococcus faecium [13] = assay: Antibacterial activity against Enterococcus faecium C9 assessed as bacterial growth inhibition after 16-20 hrs by broth microdilution method; assay type: functional
How it was run: as §2, with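 “CLSI broth” for “Broth”, “broth,” for “broth, run to CLSI method,”, “Cultures” for “Cells”, “about 0.60-0.80,” for “~0.60-0.80,”, “stock” for “stocks”, “°C,” for “°C for”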

Staphylococcus aureus [14] = assay: Inhibition of Staphylococcus aureus PBP2a up to 100 ug/ml by BIOCILLIN FL based fluorescence analysis
How it was run: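 Recombinant purified PBP2a (final 2 μM) preincubated with inhibitor in 25 mM Hepes, 1 M NaCl, pH 7.0, 37 °C, 10 min. BOCILLIN FL (final 20 μM) then added for 10 min at 37 °C. Samples boiled in SDS buffer and run on 12% SDS-PAGE. Fluorescent bands scanned and quantified against a no-inhibitor control.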

Pseudomonas aeruginosa = assay: Antibacterial activity against Pseudomonas aeruginosa ATCC 27853 assessed as bacterial growth inhibition after 16-20 hrs by broth microdilution method; assay type: functional, organism-based; how it was run: as §4
Enterobacter sp. = assay: Antibacterial activity against Enterobacter sp. assessed as bacterial growth inhibition after 16-20 hrs by broth microdilution method; assay type: functional, organism-based; how it was run: as §4
Staphylococcus aureus [15] = assay: Antibacterial activity against Staphylococcus aureus ATCC 29213 assessed as bacterial growth inhibition after 16-20 hrs by broth microdilution method; assay type: functional, organism-based; how it was run: as §4
BL21-DE3 = assay: Inhibition of Enterococcus faecium D63r PBP5fm expressed in Escherichia coli BL21 (DE3) cells up to 100 ug/ml after 10 to 20 mins by BIOCILLIN FL-based fluorescence assay
How it was run: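 Recombinant PBP5fm lacking the signal peptide, expressed in E. coli BL21(DE3) and purified by anion-exchange then chelating chromatography. Enzyme (40 μM) preincubated with inhibitor in 25 mM Hepes, 1 M NaCl, pH 7.0 at 37 °C for 20 min. BOCILLIN FL (30 μM) then added for a further 20 min. Bands resolved on 12% SDS-PAGE and fluorescence quantified against a no-inhibitor control.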

SMILES | MIC (Enterococcus faecium [4]) [µg/mL] | Activity [6] [%] | MIC (Enterococcus faecium [7]) [µg/mL] | PPB (Plasma) [%] | t1/2 (Liver) [min] | MIC (Enterococcus faecium [8]) [µg/mL] | MBC (Enterococcus faecium [9]) [µg/mL] | MIC (Enterococcus faecium [9]) [µg/mL] | MIC (Enterococcus faecium [10]) [µg/mL] | CLint scaled at 10 µM [11] [mL/min/kg] | MIC (Enterococcus faecium [12]) [µg/mL] | MIC (Enterococcus faecium [13]) [µg/mL] | inhibition (Staphylococcus aureus [14]) | inhibition (BL21-DE3) | other results
CC1=C(C(N)=O)C(c2ccc(N(C)C)cc2)n2nc(SCc3ccccc3)nc2N1 (stereo not given) | 4 (≈ 9.51 µM) | 2 | 4 (≈ 9.51 µM) | 97.6 | > 60 | 16 (≈ 38 µM) | 32 (≈ 76.1 µM) | 4 (≈ 9.51 µM) | 4 (≈ 9.51 µM) | < 10.4 | – | – | – | – | inhibition (Enterococcus faecium [1]): Active; Activity (Escherichia coli): inactive; inhibition (Enterococcus faecium [2]): inactive; inhibition (Enterococcus faecium [3]): inactive; inhibition (Enterococcus faecium [5]): inactive
CC1=C(C(N)=O)C(c2ccc(OC(C)C)cc2)n2nc(SCc3ccccc3)nc2N1 (stereo not given) | 8 (≈ 18.4 µM) | < 1 | 16 (≈ 36.7 µM) | – | 57 | 32 (≈ 73.5 µM) | – | 4 (≈ 9.18 µM) | – | 10.9 | – | – | – | – | –
CC1=C(C(N)=O)C(c2ccc(C(C)C)cc2)n2nc(SCc3ccccc3)nc2N1 (stereo not given) | – | 22 | 4 (≈ 9.53 µM) | 98.7 | 56 | 16 (≈ 38.1 µM) | 32 (≈ 76.3 µM) | 8 (≈ 19.1 µM) | 4 (≈ 9.53 µM) | 11.1 | 16 (≈ 38.1 µM) | 16 (≈ 38.1 µM) | inactive | inactive | inhibition (Acinetobacter baumannii): inactive; inhibition (Klebsiella pneumoniae): inactive; inhibition (Pseudomonas aeruginosa): inactive; inhibition (Enterobacter sp.): inactive; inhibition (Staphylococcus aureus [15]): inactive
CC1=C(C(N)=O)C(c2ccc(N(C)C)cc2)n2nc(SCc3ccc(C#N)cc3)nc2N1 (stereo not given) | 8 (≈ 18 µM) | 1 | – | 96.8 | > 60 | 16 (≈ 35.9 µM) | 16 (≈ 35.9 µM) | – | 8 (≈ 18 µM) | < 10.4 | 4 (≈ 8.98 µM) | 4 (≈ 8.98 µM) | inactive | inactive | –
CN[C@H](CC(C)C)C(=O)N[C@H]1C(=O)N[C@@H](CC(N)=O)C(=O)N[C@H]2C(=O)N[C@H]3C(=O)N[C@H](C(=O)N[C@H](C(=O)O)c4cc(O)cc(O)c4-c4cc3ccc4O)[C@H](O)c3ccc(c(Cl)c3)Oc3cc2cc(c3O[C@@H]2O[C@H](CO)[C@@H](O)[C@H](O)[C@H]2O[C@H]2C[C@](C)(N)[C@H](O)[C@H](C)O2)Oc2ccc(cc2Cl)[C@H]1O [VANCOMYCIN] | 16 (≈ 11 µM) | – | – | – | – | 64 (≈ 44.2 µM) | – | – | – | – | 64 (≈ 44.2 µM) | – | – | – | –
